The values below come from ChEMBL document CHEMBL3085628, “Identification of CB1/CB2 ligands from Zanthoxylum bungeanum” (J Nat Prod, 2013).

Experiment [1] concerns the target T1, Cannabinoid receptor 2 (Homo sapiens, UniProt P34972). The experiment in a line: Displacement of [3H]-CP55940 from human CB2 receptor expressed in CHO cells preincubated for 1 hr followed by radioligand addition measured after 1 hr by liquid scintillation counting analysis. It is filed as cell-based. The gist of the method:
(§1)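 CHO cells stably expressing human CB1 or CB2 grown 24 h at 2.0 × 10^5 cells/mL in DMEM/F12 with 10% FBS. They were preincubated 1 h with serial dilutions (top 5.0 μM for CB1, 10 μM for CB2; DMSO <0.1% final), then given 1 h 10 nM [3H]-Win 55,212-2 (CB1) or 2 nM [3H]-CP 55,940 (CB2). Cells were washed, NaOH-lysed and scintillation-counted. Uptake normalized to no-compound wells; sigmoid fit; mean ± SE, n = 6.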

Experiment [2] deals with T2, Cannabinoid receptor 1 (Homo sapiens, UniProt P21554). Put plainly: Displacement of [3H]-Win55212-2 from human CB1 receptor expressed in CHO cells preincubated for 1 hr followed by radioligand addition measured after 1 hr by liquid scintillation counting analysis. In kind it is cell-based. The gist of the method:
as §1
On the technique in general: Displacement assays read how much labelled ligand stays bound in the presence of the test substance.

For another experiment, the species on record is Homo sapiens. The experiment in a line: Selectivity ratio of IC50 for human CB1 receptor to IC50 for human CB2 receptor.
In experiment [3] the target is T2, Cannabinoid receptor 1. The experiment in a line: Inhibition of human CB1 receptor internalization expressed in CHO cells assessed as inhibition of [3H]-Win55212-2 uptake preincubated for 1 hr followed by radioligand addition measured after 1 hr by liquid scintillation counting analysis relative to control. It is filed as cell-based. Also on record: concentration or dose not given beside the values. The following applies: concentration not given here. The gist of the method: as §1

For experiment [4], the target named is T1, Cannabinoid receptor 2. The experiment in a line: Inhibition of human CB2 receptor internalization expressed in CHO cells assessed as inhibition of [3H]-CP55940 uptake preincubated for 1 hr followed by radioligand addition measured after 1 hr by liquid scintillation counting analysis relative to control. In kind it is cell-based. Also on record: concentration or dose not given beside the values. To be noted: concentration not given here. In outline: as §1

The target in experiment [5] is T2, Cannabinoid receptor 1. The experiment in a line: Antagonist activity at CB1 receptor (unknown origin) at 10 uM after 3 to 5 hrs by beta-arrestin assay relative to control.
In experiment [6] the target is T3, Follicle-stimulating hormone receptor (Homo sapiens) (UniProt P23945).
T3 sequence (whole entry): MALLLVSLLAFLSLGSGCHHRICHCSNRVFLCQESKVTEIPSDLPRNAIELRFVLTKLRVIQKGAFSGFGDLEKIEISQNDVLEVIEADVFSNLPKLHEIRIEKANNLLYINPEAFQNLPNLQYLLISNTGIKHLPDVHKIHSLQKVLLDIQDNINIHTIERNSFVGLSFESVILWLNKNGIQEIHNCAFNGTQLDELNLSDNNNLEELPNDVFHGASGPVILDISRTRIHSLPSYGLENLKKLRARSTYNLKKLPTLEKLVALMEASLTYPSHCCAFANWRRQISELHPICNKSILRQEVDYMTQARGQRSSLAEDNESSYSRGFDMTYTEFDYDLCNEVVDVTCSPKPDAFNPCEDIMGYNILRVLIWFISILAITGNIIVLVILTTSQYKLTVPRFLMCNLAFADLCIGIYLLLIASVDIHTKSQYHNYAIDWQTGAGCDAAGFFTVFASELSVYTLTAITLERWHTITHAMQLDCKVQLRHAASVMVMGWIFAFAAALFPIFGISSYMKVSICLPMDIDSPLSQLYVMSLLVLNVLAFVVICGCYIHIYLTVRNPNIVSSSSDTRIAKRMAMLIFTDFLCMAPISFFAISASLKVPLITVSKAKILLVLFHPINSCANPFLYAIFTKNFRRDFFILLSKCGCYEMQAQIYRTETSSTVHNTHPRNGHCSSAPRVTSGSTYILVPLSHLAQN
The experiment in a line: Agonist activity at FSHR (unknown origin) at 10 uM after 90 to 180 mins by beta-arrestin assay relative to control.

The target in experiment [7] is T4, Prolactin-releasing peptide receptor (Homo sapiens) (UniProt P49683).
T4 sequence (whole entry): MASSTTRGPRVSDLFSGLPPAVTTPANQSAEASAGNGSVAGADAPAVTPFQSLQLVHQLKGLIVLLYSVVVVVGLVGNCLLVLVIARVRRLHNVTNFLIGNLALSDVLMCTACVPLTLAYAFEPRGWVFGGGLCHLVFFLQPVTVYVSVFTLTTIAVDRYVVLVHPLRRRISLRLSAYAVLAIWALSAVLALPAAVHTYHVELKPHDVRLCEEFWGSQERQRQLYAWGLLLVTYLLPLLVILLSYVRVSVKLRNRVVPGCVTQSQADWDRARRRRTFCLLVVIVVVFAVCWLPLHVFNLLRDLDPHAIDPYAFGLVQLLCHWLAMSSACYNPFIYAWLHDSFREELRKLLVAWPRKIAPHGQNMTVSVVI
Put plainly: Agonist activity at PRLHR (unknown origin) at 10 uM after 90 to 180 mins by beta-arrestin assay relative to control.

In experiment [8] the target is T5, Probable G-protein coupled receptor 132 (Homo sapiens) (UniProt Q9UNW8).
T5 sequence (whole entry): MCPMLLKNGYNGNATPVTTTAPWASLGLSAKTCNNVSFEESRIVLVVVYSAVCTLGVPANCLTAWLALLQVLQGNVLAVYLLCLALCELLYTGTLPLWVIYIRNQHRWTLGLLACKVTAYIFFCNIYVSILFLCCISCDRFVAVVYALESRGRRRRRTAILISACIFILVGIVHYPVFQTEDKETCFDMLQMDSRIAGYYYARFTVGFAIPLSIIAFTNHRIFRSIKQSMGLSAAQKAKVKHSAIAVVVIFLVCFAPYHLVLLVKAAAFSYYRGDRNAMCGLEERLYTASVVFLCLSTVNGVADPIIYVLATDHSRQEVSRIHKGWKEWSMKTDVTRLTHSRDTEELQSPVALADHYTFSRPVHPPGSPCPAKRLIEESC
Put plainly: Agonist activity at GPR132 (unknown origin) expressed in CHO-K1 cells at 10 uM after 90 to 180 mins by beta-arrestin assay relative to control. In kind it is cell-based.

For experiment [9], the target named is T4, Prolactin-releasing peptide receptor (Homo sapiens). Put plainly: Antagonist activity at PRLHR (unknown origin) at 10 uM after 3 to 5 hrs by beta-arrestin assay relative to control.
Experiment [10] addresses T1, Cannabinoid receptor 2. Put plainly: Agonist activity at CB2 receptor (unknown origin) at 10 uM after 90 to 180 mins by beta-arrestin assay relative to control.
The target of experiment [11] is Histamine H4 receptor (Homo sapiens) (UniProt Q9H3N8). Put plainly: Agonist activity at HRH4 (unknown origin) at 10 uM after 90 to 180 mins by beta-arrestin assay relative to control.
For experiment [12], the target named is T1, Cannabinoid receptor 2. The experiment in a line: Antagonist activity at CB2 receptor (unknown origin) at 10 uM after 3 to 5 hrs by beta-arrestin assay relative to control.
The target of experiment [13] is T1, Cannabinoid receptor 2. The experiment in a line: Agonist activity at CB2 receptor (unknown origin) after 90 to 180 mins by beta-arrestin assay.
In experiment [14] the target is G-protein coupled receptor 55 (Homo sapiens) (UniProt Q9Y2T6). The experiment in a line: Agonist activity at GPR55 (unknown origin) expressed in CHO-K1 cells at 10 uM after 90 to 180 mins by beta-arrestin assay relative to control. It is filed as cell-based.
The target in experiment [15] is T6, Relaxin-3 receptor 1 (Homo sapiens) (UniProt Q9NSD7).
T6 sequence (whole entry): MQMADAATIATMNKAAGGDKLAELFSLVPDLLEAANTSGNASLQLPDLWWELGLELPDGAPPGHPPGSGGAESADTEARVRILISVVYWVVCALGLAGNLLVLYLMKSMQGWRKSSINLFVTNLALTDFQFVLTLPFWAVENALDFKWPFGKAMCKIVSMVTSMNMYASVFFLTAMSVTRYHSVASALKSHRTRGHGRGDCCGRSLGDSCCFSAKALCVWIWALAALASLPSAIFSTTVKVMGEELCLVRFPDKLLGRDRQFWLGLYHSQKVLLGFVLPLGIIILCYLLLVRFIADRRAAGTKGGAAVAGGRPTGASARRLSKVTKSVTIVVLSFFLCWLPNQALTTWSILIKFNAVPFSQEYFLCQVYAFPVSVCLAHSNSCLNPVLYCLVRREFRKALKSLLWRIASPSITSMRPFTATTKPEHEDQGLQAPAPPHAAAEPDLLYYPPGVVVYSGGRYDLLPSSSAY
The experiment in a line: Agonist activity at RXFP3 (unknown origin) at 10 uM after 90 to 180 mins by beta-arrestin assay relative to control.

The target of experiment [16] is Prostaglandin E2 receptor EP2 subtype (Homo sapiens) (UniProt P43116). Put plainly: Agonist activity at PTGER2 (unknown origin) at 10 uM after 90 to 180 mins by beta-arrestin assay relative to control.
The target in experiment [17] is T3, Follicle-stimulating hormone receptor (Homo sapiens). Put plainly: Antagonist activity at FSHR (unknown origin) at 10 uM after 3 to 5 hrs by beta-arrestin assay relative to control.
In experiment [18] the target is T7, G-protein coupled receptor 151 (Homo sapiens) (UniProt Q8TDV0).
T7 sequence (whole entry): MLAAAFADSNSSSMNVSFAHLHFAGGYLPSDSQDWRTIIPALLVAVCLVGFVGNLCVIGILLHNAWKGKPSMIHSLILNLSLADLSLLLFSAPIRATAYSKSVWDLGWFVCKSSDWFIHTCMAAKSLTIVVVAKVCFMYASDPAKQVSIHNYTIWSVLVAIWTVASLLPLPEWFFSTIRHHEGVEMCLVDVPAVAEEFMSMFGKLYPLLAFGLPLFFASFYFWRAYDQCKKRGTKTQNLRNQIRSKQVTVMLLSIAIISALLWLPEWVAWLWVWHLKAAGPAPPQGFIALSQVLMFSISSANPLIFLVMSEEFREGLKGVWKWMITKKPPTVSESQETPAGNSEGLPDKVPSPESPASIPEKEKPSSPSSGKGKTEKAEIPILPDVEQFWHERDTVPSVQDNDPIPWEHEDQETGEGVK
The experiment in a line: Agonist activity at GPR151 (unknown origin) expressed in CHO-K1 cells at 10 uM after 90 to 180 mins by beta-arrestin assay relative to control. It is filed as cell-based.

Experiment [19] concerns the target T2, Cannabinoid receptor 1. Put plainly: Agonist activity at CB1 receptor (unknown origin) at 10 uM after 90 to 180 mins by beta-arrestin assay relative to control.

pEC50, pIC50: −log10 of the molar value.

T2 sequence (P21554 whole entry): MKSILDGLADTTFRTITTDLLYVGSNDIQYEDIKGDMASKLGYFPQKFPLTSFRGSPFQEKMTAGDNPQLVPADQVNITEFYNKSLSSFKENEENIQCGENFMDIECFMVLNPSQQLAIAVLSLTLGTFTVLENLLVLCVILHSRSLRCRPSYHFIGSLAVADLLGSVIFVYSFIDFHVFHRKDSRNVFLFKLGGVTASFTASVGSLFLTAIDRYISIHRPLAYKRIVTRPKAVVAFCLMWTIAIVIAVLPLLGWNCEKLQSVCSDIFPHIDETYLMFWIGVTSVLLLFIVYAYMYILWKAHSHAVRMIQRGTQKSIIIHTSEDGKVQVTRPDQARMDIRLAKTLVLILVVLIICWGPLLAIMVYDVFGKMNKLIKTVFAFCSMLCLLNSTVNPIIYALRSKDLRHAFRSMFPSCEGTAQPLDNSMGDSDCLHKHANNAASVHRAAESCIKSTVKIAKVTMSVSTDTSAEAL
T1 sequence (P34972 whole entry): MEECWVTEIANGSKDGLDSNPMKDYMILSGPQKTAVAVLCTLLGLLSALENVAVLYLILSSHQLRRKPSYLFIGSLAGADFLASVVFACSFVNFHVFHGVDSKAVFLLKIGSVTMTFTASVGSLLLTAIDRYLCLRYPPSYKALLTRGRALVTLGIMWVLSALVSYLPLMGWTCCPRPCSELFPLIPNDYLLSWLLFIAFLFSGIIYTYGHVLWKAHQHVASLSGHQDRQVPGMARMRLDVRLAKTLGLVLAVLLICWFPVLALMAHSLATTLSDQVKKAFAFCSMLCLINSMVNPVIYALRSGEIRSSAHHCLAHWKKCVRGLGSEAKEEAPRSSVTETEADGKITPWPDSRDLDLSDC
Prostaglandin E2 receptor EP2 subtype (Homo sapiens), sequence (P43116 whole entry): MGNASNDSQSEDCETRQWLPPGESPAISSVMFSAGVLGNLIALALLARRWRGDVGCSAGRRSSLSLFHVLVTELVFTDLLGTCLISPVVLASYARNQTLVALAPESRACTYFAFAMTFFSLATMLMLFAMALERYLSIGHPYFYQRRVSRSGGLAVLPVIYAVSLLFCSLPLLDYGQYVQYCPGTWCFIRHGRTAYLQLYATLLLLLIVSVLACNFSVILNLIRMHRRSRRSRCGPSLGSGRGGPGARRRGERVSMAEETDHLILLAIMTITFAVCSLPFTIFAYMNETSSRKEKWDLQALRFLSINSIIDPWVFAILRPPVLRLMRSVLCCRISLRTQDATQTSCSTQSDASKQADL
G-protein coupled receptor 55 (Homo sapiens), sequence (Q9Y2T6 whole entry): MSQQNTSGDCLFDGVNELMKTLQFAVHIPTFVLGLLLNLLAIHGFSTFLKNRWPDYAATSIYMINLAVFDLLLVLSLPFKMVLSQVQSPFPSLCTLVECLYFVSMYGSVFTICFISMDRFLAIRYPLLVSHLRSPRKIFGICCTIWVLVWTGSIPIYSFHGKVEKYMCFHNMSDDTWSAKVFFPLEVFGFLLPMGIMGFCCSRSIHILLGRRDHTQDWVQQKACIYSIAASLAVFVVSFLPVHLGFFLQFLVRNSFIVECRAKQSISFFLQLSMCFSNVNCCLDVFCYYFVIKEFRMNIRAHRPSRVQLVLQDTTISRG
Histamine H4 receptor (Homo sapiens), sequence (Q9H3N8 whole entry): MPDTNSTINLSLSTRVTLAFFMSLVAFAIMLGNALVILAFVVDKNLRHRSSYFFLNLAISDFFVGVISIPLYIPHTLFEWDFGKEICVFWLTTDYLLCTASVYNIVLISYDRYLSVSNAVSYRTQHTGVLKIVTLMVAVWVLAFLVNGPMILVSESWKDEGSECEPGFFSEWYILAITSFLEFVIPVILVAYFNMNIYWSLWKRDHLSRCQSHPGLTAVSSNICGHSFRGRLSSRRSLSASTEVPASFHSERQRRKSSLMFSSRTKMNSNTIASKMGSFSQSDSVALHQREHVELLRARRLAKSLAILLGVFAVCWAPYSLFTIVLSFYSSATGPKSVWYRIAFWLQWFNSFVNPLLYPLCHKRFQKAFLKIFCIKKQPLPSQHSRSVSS

Turning to `C/C=C/C=C/C=C\CC/C=C/C(=O)NCC(C)(O)CO` (centres undefined), the results for the pIC50 at Cannabinoid receptor 2 [1] and on Cannabinoid receptor 1 [2] were 6.77 and 7.39, respectively. For the same compound, the Ratio IC50 in the experiment filed under Homo sapiens is 0.24. The inhibition (usually the relative decrease from the control value, in per cent) at Cannabinoid receptor 1 [3] stood at 76%; at Cannabinoid receptor 2 [4] it was 65%.
On to `C/C=C/C=C/C=C/CC/C=C/C=C/C(=O)NCC(C)C`, for which the inhibition stood at 72% at Cannabinoid receptor 1 [5]; 52% in experiment [9]; 15% against Cannabinoid receptor 2 [12]; 68% in experiment [17]; 37% at Cannabinoid receptor 1 [3]; 57% at Cannabinoid receptor 2 [4]. For the same compound, the Activity in experiment [6] is 5%; in [7] it was 5%; in [8], 61%; in experiment [11] it was 18%; in [14], 67%; in [15], 18%. Further, the results for the Activity (in experiment [16]; in experiment [18]; on Cannabinoid receptor 1 [19]) were 7%, 76% and 5%, respectively. Further, the pIC50 (in general, the negative decadic logarithm of the IC50, by convention in mol/L) is 6.18 on Cannabinoid receptor 2 [1] and 7.00 at Cannabinoid receptor 1 [2]. The same compound registered a % activity at Cannabinoid receptor 2 [10] of 64%. For the same compound, the negative logarithm of the EC50 (pEC50) (usually the negative decadic logarithm of the EC50, by convention in mol/L) on Cannabinoid receptor 2 [13] was 7.38. Moreover, the Ratio IC50 in the experiment filed under Homo sapiens came to 0.15.
Consider `C/C=C/C=C/C=C\CC/C=C/C=C/C(=O)NCC(C)(C)O`, for which the pIC50 was 6.71 at Cannabinoid receptor 2 [1] and 6.74 on Cannabinoid receptor 1 [2]. The Ratio IC50 in the experiment filed under Homo sapiens was found to be 0.9. In addition, the inhibition at Cannabinoid receptor 1 [3] is 31%; at Cannabinoid receptor 2 [4] it was 65%.
On the same counts, the results for `CC/C=C/C/C=C\CC/C=C/C=C/C(=O)NCC(C)(C)O` are 5.04, 5.62, 0.26, 45% and 62%.
Turning to `C/C=C/C=C/C=C/CC/C=C/C=C/C(=O)NCC(C)(C)O`, the pIC50 is 6.65 at Cannabinoid receptor 2 [1] and 5.86 at Cannabinoid receptor 1 [2]. Further, in the experiment filed under Homo sapiens, the Ratio IC50 came out at 6.2. For the same compound, the values for the inhibition on Cannabinoid receptor 1 [3] and on Cannabinoid receptor 2 [4] were 39% and 34%, respectively.
Consider `C/C=C/C=C/C=C/CC/C=C/C(=O)NCC(C)(C)O`, for which the pIC50 at Cannabinoid receptor 2 [1] is 6.88; at Cannabinoid receptor 1 [2], 8.05.
Turning to `CCCCCCCCC/C=C/C=C/C(=O)NCC(C)(C)O` [TETRAHYDROBUNGEANOOL], the figures for the pIC50 on Cannabinoid receptor 2 [1] and on Cannabinoid receptor 1 [2] were 8.70 and 5.34, respectively. Also, in the experiment filed under Homo sapiens, the Ratio IC50 came out at 2560. Also, the figures for the inhibition at Cannabinoid receptor 1 [3] and at Cannabinoid receptor 2 [4] were 30% and 73%, respectively.
Consider `C/C=C/C=C/C=C\CC/C=C/C(=O)NCC(C)(C)O`, for which the pIC50 on Cannabinoid receptor 2 [1] is 7.23; on Cannabinoid receptor 1 [2], 5.13.
